Measured values from article PMC2828495 (Bioorganic & medicinal chemistry, 2010).

Legend:
EcSecA = EcSecA (Escherichia coli, UniProt P10408); assay: Whole EcSecA ATPase inhibition; assay type: biochemical, E. coli
Method in brief: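 Full-length E. coli SecA was over-expressed from pT7-SecA and purified. Each reaction held 5 µg SecA, 2 mM ATP, 50 mM Tris-HCl pH 7.6, 20 mM KCl, 20 mM NH4Cl, 1 mM DTT, 2 mM Mg(OAc)2 and 10% DMSO, run at 40 °C for 40 min. Malachite green, then 34% citric acid, was added; after 40 min at room temperature A660 gave Pi. Activity was expressed as % of no-compound control, at least in triplicate, with IC50 from inhibition curves.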

leaky mutant NR698 = assay: Antimicrobial test; assay type: cell-based, E. coli; settings: Figure 8
Method in brief: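 E. coli NR698 (MC4100 imp4213), a strain with increased outer-membrane permeability. Log-phase cells at OD600 ~0.5 to 1.0 were diluted to OD600 0.05 and test compound (dissolved in DMSO) was added. Cultures containing 5% DMSO final were shaken at 37 °C, 1050 rpm, for 10 to 12 h. MIC was then determined.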

[1] = test system: wild type E. coli strain MC4100; assay: Antimicrobial test; assay type: cell-based; settings: Figure 8
[2] = Solubility observation in the inhibition assay; assay type: physicochemical; settings: when approaching 100 µM
EcN68 SecA = EcN68 SecA (Escherichia coli, UniProt P10408); assay: EcN68 SecA ATPase inhibition; assay type: biochemical, E. coli
Chain of EcN68 SecA (P10408 1-610): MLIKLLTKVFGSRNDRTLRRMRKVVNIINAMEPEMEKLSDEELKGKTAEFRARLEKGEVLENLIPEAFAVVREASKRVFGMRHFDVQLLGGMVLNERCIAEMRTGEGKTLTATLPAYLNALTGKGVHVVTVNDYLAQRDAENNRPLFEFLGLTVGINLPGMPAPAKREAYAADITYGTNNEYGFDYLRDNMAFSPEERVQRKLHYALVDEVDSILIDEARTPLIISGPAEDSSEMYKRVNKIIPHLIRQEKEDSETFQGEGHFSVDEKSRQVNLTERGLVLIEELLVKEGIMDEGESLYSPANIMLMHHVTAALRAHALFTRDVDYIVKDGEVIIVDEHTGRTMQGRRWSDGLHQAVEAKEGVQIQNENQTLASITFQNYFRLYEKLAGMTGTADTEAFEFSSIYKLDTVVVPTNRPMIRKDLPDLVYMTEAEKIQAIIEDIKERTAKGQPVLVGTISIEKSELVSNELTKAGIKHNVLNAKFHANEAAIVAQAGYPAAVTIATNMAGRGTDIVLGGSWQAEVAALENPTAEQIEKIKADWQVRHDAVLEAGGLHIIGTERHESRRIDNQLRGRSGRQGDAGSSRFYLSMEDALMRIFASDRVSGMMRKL

Chain of EcSecA (P10408 whole entry): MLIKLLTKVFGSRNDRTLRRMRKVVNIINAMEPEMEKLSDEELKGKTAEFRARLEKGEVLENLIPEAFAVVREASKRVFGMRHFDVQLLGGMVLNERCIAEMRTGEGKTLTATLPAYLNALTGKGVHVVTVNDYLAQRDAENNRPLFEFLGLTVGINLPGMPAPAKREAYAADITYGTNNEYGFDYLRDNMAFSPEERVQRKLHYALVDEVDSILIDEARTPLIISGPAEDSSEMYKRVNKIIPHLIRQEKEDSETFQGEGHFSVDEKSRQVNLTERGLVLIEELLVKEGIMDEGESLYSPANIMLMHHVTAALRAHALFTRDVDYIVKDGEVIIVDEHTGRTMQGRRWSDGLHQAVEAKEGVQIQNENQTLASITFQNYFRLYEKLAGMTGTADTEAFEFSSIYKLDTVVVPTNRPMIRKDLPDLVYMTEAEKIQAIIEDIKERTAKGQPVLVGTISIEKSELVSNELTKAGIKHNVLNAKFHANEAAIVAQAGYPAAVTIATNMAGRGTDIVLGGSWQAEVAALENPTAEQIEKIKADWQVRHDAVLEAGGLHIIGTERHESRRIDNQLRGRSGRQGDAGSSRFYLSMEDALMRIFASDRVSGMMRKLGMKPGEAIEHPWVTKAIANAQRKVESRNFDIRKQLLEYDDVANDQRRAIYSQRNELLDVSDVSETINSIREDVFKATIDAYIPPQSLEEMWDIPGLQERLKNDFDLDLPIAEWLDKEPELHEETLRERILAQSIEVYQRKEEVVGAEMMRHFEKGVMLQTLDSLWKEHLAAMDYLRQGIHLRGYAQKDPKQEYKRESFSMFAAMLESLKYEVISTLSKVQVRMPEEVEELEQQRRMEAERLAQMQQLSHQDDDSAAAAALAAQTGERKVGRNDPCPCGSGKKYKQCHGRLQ

| SMILES | IC50 (EcSecA) [µM] | antimicrobial activity (MIC) against NR698 (leaky mutant NR698) | antimicrobial activity (MIC) against MC4100 [1] | solubility [2] | IC50 (EcN68 SecA) [µM] | fold more potent than the hit compound(s) (EcN68 SecA) [fold] |
| --- | --- | --- | --- | --- | --- | --- |
| N#Cc1c(-c2ccc(-c3ccccc3)cc2)nc(SCc2ccccc2)[nH]c1=O [17h, S-Benzyl-5-cyano-6-(biphenyl-4-yl)-2-thiouracil] | 60 | most potent inhibition effects | neither 17h nor 16h exhibited inhibition effects | – | – | – |
| Cc1onc(-c2c(F)cccc2Cl)c1C(=O)Nc1ccc(Sc2ccccc2)nc1Sc1ccccc1 [compound 1] | – | – | – | started having solubility problems when approaching 100 µM | – | – |
| N#Cc1c(-c2ccc(-c3ccccc3)cc2)nc(SCc2ccc(CSC3=NC(=O)C(C#N)C(c4ccc(-c5ccccc5)cc4)=N3)cc2)[nH]c1=O (stereo not drawn) [16h, 2,2'-(α,α’-Xylene)bis(sulfanediyl)bis-(6-(biphenyl-4-yl)-5-cyano-4-oxopyrimidine)] | – | did not exhibit significantly antimicrobial activities | neither 17h nor 16h exhibited inhibition effects | – | 2 | 50 |
| N#Cc1c(-c2ccc(Br)cc2)nc(SCc2ccc(CSC3=NC(=O)C(C#N)C(c4ccc(Br)cc4)=N3)cc2)[nH]c1=O (stereo not drawn) [16g, 2,2'-(α,α’-Xylene)bis(sulfanediyl)bis-(6-(4-bromophenyl)-5-cyano-4-oxopyrimidine)] | – | – | – | – | – | 50 |
